Assay outcomes (PubChem)
This excerpt belongs to a sample that is enriched for hits.
Calb biofilm kill: clotrimazole potentiators killing C. albicans biofilm, primary screen, 4-compound mixtures | C. albicans biofilm persisters + clotrimazole, fluorescence viability; primary screen in compound mixtures of four per well | inhibition, % at 7.6 µM | hit rate 0.02% among 120,000 | AID 1242, 2008;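 active = inhibition above 30.3% in the primary screen of four-compound pools, then above 30% when the compound was retested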;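 also: compounds exposed to preformed 24 h biofilms for 48 h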
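Test system: C. albicans biofilms. Buffer or medium: RPMI/MOPS medium, pH 7.0. Timing: 48 h compound exposure at 37 °C. Technique: Alamar Blue fluorescence. Evaluation: percent inhibition of biofilm viability.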
Pf gamet viab: late stage P. falciparum gametocyte viability inhibitors, primary screen, ATP luminescence, HTS | AID 743093, 2013 | P. falciparum stage V gametocytes, 24 h | hit rate 0.065% among 150,000 | inhibition, % at 10.9 µM;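 active = inhibition above the mean plus 3 SD of compounds within the control limits, set per campaign, cut at about 38% in these data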
ROMK mod: ROMK potassium channel modulators, primary screen, cell-based, thallium flux, MLSMR library; Tet-inducible ROMK, thallium flux fluorescence; actives lie on both sides; B-score at 10 µM; hit rate 2% among 130,000;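 active = signal ratio slope over the read window, or its plate-corrected B-score, at least 3 SD from the plate mean, either direction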;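 also: B-score of the F/F0 ratio slope over 7 to 12 s after thallium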
Target sequence (P48048 whole entry, looked up): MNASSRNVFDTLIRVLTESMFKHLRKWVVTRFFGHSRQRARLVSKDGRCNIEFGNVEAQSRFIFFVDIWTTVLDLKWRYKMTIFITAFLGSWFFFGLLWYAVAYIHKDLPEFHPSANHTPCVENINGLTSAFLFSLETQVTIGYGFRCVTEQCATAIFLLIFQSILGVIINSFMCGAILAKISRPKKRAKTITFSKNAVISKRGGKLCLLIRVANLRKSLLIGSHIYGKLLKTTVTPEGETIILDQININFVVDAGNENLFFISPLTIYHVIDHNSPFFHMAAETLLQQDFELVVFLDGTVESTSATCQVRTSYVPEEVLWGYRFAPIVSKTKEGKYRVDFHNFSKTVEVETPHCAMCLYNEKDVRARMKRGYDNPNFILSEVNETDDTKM
ROMK retest: ROMK channel modulator hit retest, confirmation, cell-based, thallium flux, duplicate, resupplied hits; AID 1917, 2009; shares compounds with ROMK mod; hit rate 54% among 3,000; normalized thallium flux (F/F0 slope) at 10 µM; fluorescence ratio; stronger effect = lower value;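 active = Flux at 10 µM at least 3 SD below or above vehicle control mean in one or both replicates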
A number is an active result; – = inactive; ? = inconclusive; · = no result given.

SMILES | Calb biofilm kill | Pf gamet viab | ROMK mod | ROMK retest
Cc1c(CCOC(=O)CC23CC4CC(CC(C4)C2)C3)sc[n+]1CC(=O)c1ccc(Br)cc1 | · | · | -5.97 | 0.0447
COc1ccc(C)cc1NC(=O)C1CCN(C(=O)Cc2ccccc2)CC1 | – | – | – | ·
Cc1cc(C)nc(N/N=C/c2sccc2C)n1 | – | · | -19 | –
N#CC1=C(N)Oc2cc(O)ccc2C1c1cccnc1 (centres undefined) | – | – | – | ·
COc1ccc(S(=O)(=O)N2CCOCC2)cc1NC(=O)CSc1nnc2c(n1)[nH]c1ccccc12 | – | – | · | ·
O=C(CCn1c(=O)oc2ccccc21)N1CCN(C(c2ccccc2)c2ccccc2)CC1 | · | · | -2.8 | 0.059
N/C(=N\OC(=O)c1ccc(Cl)c([N+](=O)[O-])c1)c1ccccc1 | · | – | · | ·
CCN(CC)CCCNC(=S)N(Cc1ccco1)Cc1cc2cc3c(cc2[nH]c1=O)OCCO3 | – | – | · | ·
CC(C)CC(=O)NC(=S)Nc1ccccc1N1CCCC1 | – | – | · | ·
COc1ccc2c(c1)OC[C@H]1[C@H]2N2C(=O)CN(Cc3ccc(C)cc3)C(=O)[C@@]2(C)[C@H]1c1ccccc1 | · | – | · | ·
CCCCNc1nc(N(C)c2ccccc2)nc(-n2ccnc2)n1 | · | – | – | ·
O=C1NC(=S)S/C1=C\c1ccc(SCc2ccccc2)o1 | – | · | – | ·
CCN(Cc1ccncc1)Cc1cn(C)nc1-c1ccc(Oc2ccccc2)cc1 | – | – | – | ·
CCN(CC)S(=O)(=O)c1cccc(C(=O)N/N=C/c2ccc([N+](=O)[O-])o2)c1 | – | – | – | ·
CCc1ccc(S(=O)(=O)NCc2csc(C)n2)s1 | – | – | – | ·
N#Cc1cc(C(=O)c2cc(F)ccc2O)cn(-c2nccs2)c1=O | – | – | -5 | 0.03
CCCCN(CC)C(=O)CSc1nc2c(sc(=S)n2-c2ccc(OCC)cc2)c(=O)[nH]1 | – | – | 2.8 | ?
CCC(=O)N(C)CCc1cc2c(c(OC)c1/C=N/NS(=O)(=O)c1ccc(C)cc1)OCO2 | – | – | · | ·
CCC[N+](CC#Cc1ccccc1)(CCC)CC(=O)OC | – | – | – | ·
S=C(c1ccc(-c2ccc(Br)cc2)o1)N1CCOCC1 | – | – | 2.4 | –
CC(=O)Nc1ccc(S(=O)(=O)NCCc2ccccn2)cc1 | – | – | – | ·
COC(=O)/C=c1/s/c(=C(/C#N)C(=O)N2CCCCC2)n(-c2ccccc2)c1=O | – | – | -3.2 | 0.057
COc1ccc(N/C=C\C(=O)c2ccc3c(c2)OCO3)cc1 | · | · | – | ·
COc1ccc(-c2cc(-c3ccc(O)cc3)nc(N)c2C#N)cc1 | · | – | · | ·
CN(Cc1ccccc1)Cc1nc2c(c(=O)n(C)c(=O)n2C)n1CCCc1ccccc1 | · | · | -3.6 | 0.065
SMILES | Calb biofilm kill | Pf gamet viab | ROMK mod | ROMK retest
COC(=O)c1ccc(NC(=S)N2CCN(Cc3ccccc3OC)CC2)cc1 | – | – | – | ·
COCCCNC(=O)c1cc(S(=O)(=O)N2CCOCC2)ccc1SCc1cccc(OC)c1OC | – | · | – | ·
Cc1c(CCOC(=O)c2cc([N+](=O)[O-])cc([N+](=O)[O-])c2)sc[n+]1CC(=O)c1ccccc1 | – | – | – | ·
CCn1c(SCC(=O)Nc2ccccc2N2CCCCC2)nc2c1c(=O)n(C)c(=O)n2C | · | · | · | –
COC(=O)C(CO)NC(=O)C(C)NC(=O)CNC(=O)OCc1ccccc1 (centres undefined) | – | – | – | ·
O=C(c1cnsn1)N1CCN(c2ccccn2)CC1 | · | · | 1.6 | –
COCCn1c(SCC(=O)N2CCc3ccccc32)nc2c(c1=O)SC(C)C2 (centres undefined) | – | · | · | ·
COc1ccc(OC)c(-c2cc(-c3cccnc3)nc(N)c2C#N)c1 | – | – | 3.5 | –
Cc1ncsc1CCOC(=O)C12CC3CC(CC(C3)C1)C2 | · | · | – | ·
O=C(Nc1cnc2ccccc2c1)c1cccc(-n2cnnn2)c1 | · | – | · | 0.06
CCOC(=O)Cc1csc(NC(=O)CSc2ncnc3c2cnn3-c2ccccc2Cl)n1 | · | · | · | 0.054
CC(C)(C)OC(=O)NCC(=O)NNC(=O)C(C(=O)OCc1ccccc1)c1ccccc1 (centres undefined) | · | – | · | ·
CC(C)(O)c1cc2ccc(C#CCCN3C(=O)c4ccccc4C3=O)cc2c(=O)o1 | · | – | · | ·
c1cncc(-c2nc(N3CCCCCC3)c3ccccc3n2)c1 | · | · | – | ·
O=C(C1CCCN(S(=O)(=O)c2cccc3nsnc23)C1)N1CCc2ccccc21 (centres undefined) | · | – | – | ·
COCC(=O)Nc1ncc(S(=O)(=O)c2ccc([N+](=O)[O-])cc2)s1 | – | – | – | ·
O=C(c1ccc(Cl)cc1)c1c[nH]c(C(=O)NNc2cccc(Cl)n2)c1 | – | – | – | ·
CC(=O)c1sc(C(C)(C)C)cc1NC(=O)c1ccccc1C(=O)O | – | – | · | ·
